The IC50 is the concentration that inhibits the measured activity by half. Low readings indicate greater potency in that assay, high ones weaker potency in that assay. By inhibition is commonly meant the share of the control response that was lost under treatment. A low value points to a weak effect.

The record followed here is ChEMBL document CHEMBL3286245, “Synthesis and antitumor activity of pyrido [2,3-d]pyrimidine and pyrido[2,3-d] [1,2,4]triazolo[4,3-a]pyrimidine derivatives that induce apoptosis through G1 cell-cycle arrest” (Eur J Med Chem, 2014).

Test [1] relates to A549. In words: Cytotoxicity against human A549 cells after 48 hrs by sulforhodamine B assay. It counts as functional, cell-based. The note with it: A549, 48 h. The method, boiled down: (§1)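 Exponentially growing cells harvested with 0.25% trypsin-EDTA, seeded at 1000–2000 cells/well in supplemented DMEM, left 24 h, then exposed 48 h to a concentration series; 5-fluorouracil as reference. Fixed with 10% TCA 1 h at 4 °C, stained 10 min with 0.4% SRB in 1% acetic acid, dye solubilized in Tris-HCl, OD read at 564 nm. IC50 from Boltzmann sigmoidal nonlinear fit; means of at least three experiments.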
For orientation: The SRB assay estimates cell density from bound dye.

Test [2] concerns PC-3. The test is described as follows: Cytotoxicity against human PC3 cells after 48 hrs by sulforhodamine B assay. The note with it: PC-3, 48 h. In kind it is functional, cell-based. The method, boiled down:
as §1

Another test relates to MCF7. In words: Cytotoxicity against human MCF7 cells after 48 hrs by sulforhodamine B assay. It counts as functional, cell-based. The note with it: MCF7, 48 h. The essentials: as §1
A further test concerns HepG2. In words: Cytotoxicity against human HepG2 cells after 48 hrs by sulforhodamine B assay. It counts as functional, cell-based. The conditions noted are these: HepG2, 48 h. The method, boiled down:
as §1

Test [3] deals with A549. In words: Ratio of 5-fluorouracil IC50 to compound IC50 for human A549 cells. It counts as functional.
The test system of test [4] is PC-3. In words: Induction of apoptosis in human PC3 cells assessed as wrinkled cells at IC50 after 24 hrs by acridine orange/ethidium bromide staining-based fluorescence microscopic analysis. It counts as functional, cell-based.
Test [5] concerns PC-3. The test is described as follows: Induction of apoptosis in human PC3 cells assessed as condensed and fragmented chromatin at IC50 after 24 hrs by acridine orange/ethidium bromide staining-based fluorescence microscopic analysis. It counts as functional, cell-based.
The test system of test [6] is PC-3. In words: Induction of apoptosis in human PC3 cells assessed as condensed and fragmented chromatin at IC50 after 48 hrs by acridine orange/ethidium bromide staining-based fluorescence microscopic analysis. In kind it is functional, cell-based.
Test [7] deals with PC-3. In words: Induction of apoptosis in human PC3 cells assessed as increase in caspase-3 level at IC50 uM after 24 hrs by sandwich enzyme immunoassay relative to control. In kind it is functional.
The subject of test [8] is PC-3. In words: Induction of apoptosis in human PC3 cells assessed as increase in caspase-3 level at IC50 uM after 48 hrs by sandwich enzyme immunoassay relative to control. In kind it is functional.
Test [9] relates to PC-3. In words: Cell cycle arrest in human PC3 cells assessed as accumulation at G0/G1 phase at IC50 after 24 hrs by propidium iodide staining-based flow cytometric analysis. It counts as functional.
Test [10] relates to PC-3. The test is described as follows: Cell cycle arrest in human PC3 cells assessed as reduction in accumulation at S phase at IC50 after 24 hrs by propidium iodide staining-based flow cytometric analysis. In kind it is functional.
The subject of test [11] is PC-3. The test is described as follows: Cell cycle arrest in human PC3 cells assessed as reduction in accumulation at G2/M phase at IC50 after 24 hrs by propidium iodide staining-based flow cytometric analysis. It counts as functional. Background: In flow cytometry, cells or beads pass a laser one at a time.
Test [12] concerns PC-3. In words: Cell cycle arrest in human PC3 cells assessed as increase in accumulation at pre-G phase at IC50 after 48 hrs by propidium iodide staining-based flow cytometric analysis. It counts as functional.
Test [13] has as its target Cyclin-dependent kinase 4/cyclin D1 (Homo sapiens) (UniProt P11802+P24385). The test is described as follows: Inhibition of CDK4/cyclin D1 (unknown origin) at 10 uM after 20 to 30 mins by scintillation counting analysis relative to control. In kind it is protein-complex assay.
Test [14] addresses T1, CDK6/cyclin D1 (Homo sapiens) (UniProt P24385+Q00534). In words: Inhibition of CDK6/cyclin D1 (unknown origin) at 1 uM after 20 to 30 mins by scintillation counting analysis relative to control. In kind it is protein-complex assay.
The target in test [15] is T1, CDK6/cyclin D1 (Homo sapiens). In words: Inhibition of CDK6/cyclin D1 (unknown origin) at 10 uM after 20 to 30 mins by scintillation counting analysis relative to control. In kind it is protein-complex assay.
In test [16] the test system is PC-3. In words: Upregulation of p21 protein level in human PC3 cells at IC50 after 48 hrs by immunocytochemical analysis. It counts as functional, cell-based.
For test [17], the system named is PC-3. The test is described as follows: Upregulation of p21 protein level in human PC3 cells at IC50 after 48 hrs by Western blotting analysis relative to control. It counts as functional.

The source made the active and inactive calls. The calls are words filed in the database; no cut-off is given here.

As to `CC(=O)c1nn(-c2ccccc2)c2nc3nc(-c4cccs4)cc(-c4ccccc4)c3c(=O)n12`, the IC50 was found to be 58.3 µM in the test with A549 [1] and 32.3 µM with PC-3 [2].
With `COc1ccc(/C=N/Nc2nc3nc(-c4cccs4)cc(-c4ccccc4)c3c(=O)[nH]2)cc1`, the IC50 in the test on A549 [1] stood at 18.7 µM; in the test on PC-3 [2], 18.2 µM.
In the case of `O=c1[nH]cc(F)c(=O)[nH]1` [FLUOROURACIL], the IC50 is 4.21 µM in the test on A549 [1] and 12 µM in the test on PC-3 [2].
`CCOC(=O)c1nn(-c2ccc(C)cc2)c2nc3nc(-c4cccs4)cc(-c4ccccc4)c3c(=O)n12`: the IC50 in the test with A549 [1] was found to be 37.8 µM; in the test with PC-3 [2] it was 33.3 µM.
The corresponding values for `Cc1ccc(/C=N/Nc2nc3nc(-c4cccs4)cc(-c4ccccc4)c3c(=O)[nH]2)cc1` are 56.6 µM and 0.63 µM.
On the same counts, the results for `O=c1[nH]c(N/N=C/c2ccc(Cl)cc2)nc2nc(-c3cccs3)cc(-c3ccccc3)c12` are 40.8 µM and 23.8 µM.
The corresponding values for `O=c1[nH]c(N/N=C/c2ccccc2)nc2nc(-c3cccs3)cc(-c3ccccc3)c12` are 32.1 µM and 26.8 µM.
With `O=c1c2c(-c3ccccc3)cc(-c3cccs3)nc2nc2[nH][nH]c(=S)n12`, the concentration for half-maximal inhibition (IC50) with A549 [1] stood at 54.1 µM; with PC-3 [2] it was 32.4 µM.
For `CC(=O)c1nn(-c2ccc(S(N)(=O)=O)cc2)c2nc3nc(-c4cccs4)cc(-c4ccccc4)c3c(=O)n12`, the IC50 was found to be 38 µM with MCF7, 56.6 µM in the test on HepG2, 0.41 µM in the test with A549 [1] and 0.36 µM in the test with PC-3 [2]. The “Ratio IC50” value in the test on A549 [3] is 10. Also, the result with PC-3 [4], in the test on PC-3 [5], with PC-3 [6], with PC-3 [9], with PC-3 [10] and in the test with PC-3 [11] was Active. In addition, the result in the test on PC-3 [12] and with PC-3 [16] was Active. The “fold change (FC)” value with PC-3 [7] came to 1.5; with PC-3 [8], 2; in the test on PC-3 [17], 1.7. The inhibition in test [13] was determined as 5%; in test [14] it was 2%; in [15] it was 1%.
For `COc1ccc(-n2nc(C(C)=O)n3c(=O)c4c(-c5ccccc5)cc(-c5cccs5)nc4nc23)cc1`, the IC50 was 24.6 µM in the test with A549 [1] and 19.5 µM in the test on PC-3 [2].
Take `CCOC(=O)c1nn(-c2ccc(Cl)cc2)c2nc3nc(-c4cccs4)cc(-c4ccccc4)c3c(=O)n12`: the results for the IC50 in the test on A549 [1] and with PC-3 [2] were 72.6 µM and 37.4 µM, respectively.
The corresponding values for `O=c1[nH][nH]c2nc3nc(-c4cccs4)cc(-c4ccccc4)c3c(=O)n12` are 14.7 µM and 12.7 µM.
With `Cc1n[nH]c2nc3nc(-c4cccs4)cc(-c4ccccc4)c3c(=O)n12`, the IC50 is 55.5 µM in the test on A549 [1] and 83.9 µM in the test on PC-3 [2].
On the same counts, the results for `Nc1n[nH]c2nc3nc(-c4cccs4)cc(-c4ccccc4)c3c(=O)n12` are 43.7 µM and 12.3 µM.
Take `CC(=O)c1nn(-c2ccc(C)cc2)c2nc3nc(-c4cccs4)cc(-c4ccccc4)c3c(=O)n12`: the IC50 is 19.3 µM in the test with A549 [1] and 16.9 µM in the test with PC-3 [2].
Consider `O=c1[nH]c(N/N=C/c2ccc(F)cc2)nc2nc(-c3cccs3)cc(-c3ccccc3)c12`, for which the IC50 in the test on A549 [1] came out at 3.36 µM; with PC-3 [2] it was 1.54 µM.
The corresponding values for `CCOC(=O)c1nn(-c2ccc(S(N)(=O)=O)cc2)c2nc3nc(-c4cccs4)cc(-c4ccccc4)c3c(=O)n12` are 16.4 µM and 7.15 µM.
With `O=c1c2c(-c3ccccc3)cc(-c3cccs3)nc2nc2[nH]ncn12`, the IC50 was determined as 21.7 µM with A549 [1] and 11.7 µM with PC-3 [2].
The corresponding values for `CC(=O)c1nn(-c2ccc(Cl)cc2)c2nc3nc(-c4cccs4)cc(-c4ccccc4)c3c(=O)n12` are 30.6 µM and 22.9 µM.
The corresponding values for `CC(=O)c1nn(-c2ccc(F)cc2)c2nc3nc(-c4cccs4)cc(-c4ccccc4)c3c(=O)n12` are 39.1 µM and 35.9 µM.
The corresponding values for `CCOC(=O)c1nn(-c2ccccc2)c2nc3nc(-c4cccs4)cc(-c4ccccc4)c3c(=O)n12` are 26.6 µM and 33.6 µM.
